From ChEMBL document CHEMBL1781961, “Synthesis and in vitro antibacterial activity of 7-(3-alkoxyimino-4-amino-4-methylpiperidin-1-yl) fluoroquinolone derivatives” (Eur J Med Chem, 2011)
≈ marks a conversion by molar mass, not a printed value.

Assays:
[1] = Cytotoxicity against MDCK cells after 48 hrs by CPE assay; assay type: cell-based, Canis lupus familiaris; details: dog
How it was run: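 MDCK cells kept in Minimum Essential Medium with Earle's salt plus 10% fetal bovine serum at 37 °C, 5% CO₂. […] Medium then replaced by assay medium with or without compound. After 48 h exposure, viability read by CPE assay. CC₅₀ calculated by Reed–Muench analysis.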

[2] = test system: Staphylococcus aureus; assay: Antibacterial activity against 10^4 CFU methicillin-resistant Staphylococcus aureus 08-1 after 18 hrs by CLSI agar dilution method; assay type: functional; details: 08-1, 18 h
[3] = test system: Pseudomonas aeruginosa; assay: Antibacterial activity against 10^4 CFU Pseudomonas aeruginosa ATCC 27853 after 18 hrs by CLSI agar dilution method; assay type: functional; details: ATCC 27853, 18 h
[4] = test system: Staphylococcus aureus; assay: Antibacterial activity against 10^4 CFU Staphylococcus aureus ATCC 25923 after 18 hrs by CLSI agar dilution method; assay type: functional; details: ATCC 25923, 18 h
[5] = test system: Enterococcus faecium; assay: Antibacterial activity against 10^4 CFU Enterococcus faecium 06-7 after 18 hrs by CLSI agar dilution method; assay type: functional; details: 06-7, 18 h
[6] = test system: Streptococcus pneumoniae; assay: Ratio of levofloxacin MIC to compound MIC for Streptococcus pneumoniae 08-4; assay type: functional
How it was run: (§1)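 MICs were measured by agar dilution on plates carrying serial twofold dilutions from […] down to 0.03. Plates were inoculated with 10⁴ cfu and incubated at 35 °C for 18 h. MIC was taken as the lowest concentration giving no visible growth. The ratio is the reference quinolone MIC divided by the test compound MIC for the same strain.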

[7] = test system: Staphylococcus aureus; assay: Antibacterial activity against 10^4 CFU methicillin-sensitive Staphylococcus aureus 08-1 after 18 hrs by CLSI agar dilution method; assay type: functional; details: 08-1, 18 h
[8] = test system: Enterococcus faecalis; assay: Antibacterial activity against 10^4 CFU Enterococcus faecalis 08-12 after 18 hrs by CLSI agar dilution method; assay type: functional; details: 08-12, 18 h
[9] = test system: Staphylococcus epidermidis; assay: Antibacterial activity against 10^4 CFU methicillin-sensitive Staphylococcus epidermidis 09-6 after 18 hrs by CLSI agar dilution method; assay type: functional; details: 09-6, 18 h
[10] = test system: Staphylococcus epidermidis; assay: Antibacterial activity against 10^4 CFU methicillin-resistant Staphylococcus epidermidis 09-2 after 18 hrs by CLSI agar dilution method; assay type: functional; details: 09-2, 18 h
[11] = test system: Pseudomonas aeruginosa; assay: Antibacterial activity against 10^4 CFU Pseudomonas aeruginosa 09-32 after 18 hrs by CLSI agar dilution method; assay type: functional; details: 09-32, 18 h
[12] = test system: Enterococcus faecium; assay: Antibacterial activity against 10^4 CFU Enterococcus faecium 08-2 after 18 hrs by CLSI agar dilution method; assay type: functional; details: 08-2, 18 h
[13] = test system: Escherichia coli; assay: Antibacterial activity against 10^4 CFU Escherichia coli ATCC 25922 after 18 hrs by CLSI agar dilution method; assay type: functional; details: ATCC 25922, 18 h
[14] = test system: Klebsiella pneumoniae; assay: Antibacterial activity against 10^4 CFU Klebsiella pneumoniae 09-23 after 18 hrs by CLSI agar dilution method; assay type: functional; details: 09-23, 18 h
[15] = test system: Streptococcus pneumoniae; assay: Antibacterial activity against 10^4 CFU Streptococcus pneumoniae 08-4 after 18 hrs by CLSI agar dilution method; assay type: functional; details: 08-4, 18 h
[16] = test system: Enterococcus faecalis; assay: Ratio of gemifloxacin MIC to compound MIC for Enterococcus faecalis; assay type: functional; how it was run: as §1
[17] = test system: Staphylococcus epidermidis; assay: Ratio of levofloxacin MIC to compound MIC for methicillin-sensitive Staphylococcus epidermidis 09-6; assay type: functional; how it was run: as §1
[18] = test system: Enterococcus faecalis; assay: Ratio of levofloxacin MIC to compound MIC for Enterococcus faecalis; assay type: functional; how it was run: as §1
[19] = test system: Escherichia coli; assay: Antibacterial activity against 10^4 CFU Escherichia coli 08-21 after 18 hrs by CLSI agar dilution method; assay type: functional; details: 08-21, 18 h
[20] = test system: Klebsiella pneumoniae; assay: Antibacterial activity against 10^4 CFU Klebsiella pneumoniae 09-22 after 18 hrs by CLSI agar dilution method; assay type: functional; details: 09-22, 18 h
[21] = test system: Enterococcus faecalis; assay: Antibacterial activity against 10^4 CFU Enterococcus faecalis 08-10 after 18 hrs by CLSI agar dilution method; assay type: functional; details: 08-10, 18 h
[22] = test system: Enterococcus faecalis; assay: Ratio of gatifloxacin MIC to compound MIC for Enterococcus faecalis; assay type: functional; how it was run: as §1

Row | SMILES | CC50 at 48 h [1] [µM] | MIC [2] [µg/mL] | MIC [3] [µg/mL] | MIC [4] [µg/mL] | MIC [5] [µg/mL] | MIC [7] [µg/mL] | MIC [8] [µg/mL] | MIC [9] [µg/mL] | MIC [10] [µg/mL] | MIC [11] [µg/mL] | MIC [12] [µg/mL] | MIC [13] [µg/mL] | MIC [14] [µg/mL] | MIC [15] [µg/mL] | MIC [19] [µg/mL] | MIC [20] [µg/mL] | MIC [21] [µg/mL] | further results
1 | CO/N=C1\CN(c2c(F)cc3c(=O)c(C(=O)O)cn(C4CC4)c3c2OC)CCC1(C)N (configuration not stated) | 729 | 0.25 (≈ 0.578 µM) | 16 (≈ 37 µM) | 0.125 (≈ 0.289 µM) | > 128 | 0.25 (≈ 0.578 µM) | 1 (≈ 2.31 µM) | 0.25 (≈ 0.578 µM) | 0.25 (≈ 0.578 µM) | 8 (≈ 18.5 µM) | > 128 | > 128 | > 128 | 0.5 (≈ 1.16 µM) | > 128 | > 128 | 1 (≈ 2.31 µM) | Ratio [6]: 4; Ratio [16]: 4; Ratio [17]: 16; Ratio [18]: 4; Ratio [22]: 4
2 | CCO/N=C1\CN(c2c(F)cc3c(=O)c(C(=O)O)cn(C4CC4)c3c2OC)CCC1(C)N (configuration not stated) | 280 | 0.25 (≈ 0.56 µM) | 4 (≈ 8.96 µM) | 0.25 (≈ 0.56 µM) | 128 (≈ 287 µM) | 0.25 (≈ 0.56 µM) | 128 (≈ 287 µM) | 0.25 (≈ 0.56 µM) | 0.25 (≈ 0.56 µM) | 0.5 (≈ 1.12 µM) | 64 (≈ 143 µM) | 128 (≈ 287 µM) | > 128 | 0.25 (≈ 0.56 µM) | > 128 | 1 (≈ 2.24 µM) | 1 (≈ 2.24 µM) | 
3 | CO/N=C1\CN(c2c(F)cc3c(=O)c(C(=O)O)cn4c3c2OC[C@@H]4C)CCC1(C)N (some centres not stated) | 1510 | 0.25 (≈ 0.597 µM) | 8 (≈ 19.1 µM) | 0.25 (≈ 0.597 µM) | > 128 | 0.25 (≈ 0.597 µM) | > 128 | 0.25 (≈ 0.597 µM) | 0.25 (≈ 0.597 µM) | 128 (≈ 306 µM) | > 128 | 128 (≈ 306 µM) | > 128 | 0.25 (≈ 0.597 µM) | > 128 | 2 (≈ 4.78 µM) | 16 (≈ 38.2 µM) | 
4 | CCO/N=C1\CN(c2c(F)cc3c(=O)c(C(=O)O)cn4c3c2OC[C@@H]4C)CCC1(C)N (some centres not stated) | 1160 | 0.25 (≈ 0.578 µM) | 4 (≈ 9.25 µM) | 0.25 (≈ 0.578 µM) | > 128 | 0.25 (≈ 0.578 µM) | 64 (≈ 148 µM) | 0.25 (≈ 0.578 µM) | 0.25 (≈ 0.578 µM) | 64 (≈ 148 µM) | 32 (≈ 74 µM) | 32 (≈ 74 µM) | 2 (≈ 4.62 µM) | 2 (≈ 4.62 µM) | 64 (≈ 148 µM) | 64 (≈ 148 µM) | 32 (≈ 74 µM) | 
5 | COc1c(N2CCNC(C)C2)c(F)cc2c(=O)c(C(=O)O)cn(C3CC3)c12 (configuration not stated) [GATIFLOXACIN] | 396 | 0.25 (≈ 0.666 µM) | 1 (≈ 2.66 µM) | 0.06 (≈ 0.16 µM) | 4 (≈ 10.7 µM) | 0.06 (≈ 0.16 µM) | 4 (≈ 10.7 µM) | 0.25 (≈ 0.666 µM) | 0.25 (≈ 0.666 µM) | 16 (≈ 42.6 µM) | 2 (≈ 5.33 µM) | 4 (≈ 10.7 µM) | 2 (≈ 5.33 µM) | 0.25 (≈ 0.666 µM) | 8 (≈ 21.3 µM) | 0.25 (≈ 0.666 µM) | 8 (≈ 21.3 µM) | 
6 | CO/N=C1\CN(c2nc3c(cc2F)c(=O)c(C(=O)O)cn3C2CC2)CC1CN (configuration not stated) [GEMIFLOXACIN] | 321 | 0.25 (≈ 0.642 µM) | 2 (≈ 5.14 µM) | 0.125 (≈ 0.321 µM) | 16 (≈ 41.1 µM) | 0.06 (≈ 0.154 µM) | 16 (≈ 41.1 µM) | 0.25 (≈ 0.642 µM) | 0.125 (≈ 0.321 µM) | 0.25 (≈ 0.642 µM) | 2 (≈ 5.14 µM) | 4 (≈ 10.3 µM) | 8 (≈ 20.5 µM) | 0.25 (≈ 0.642 µM) | 16 (≈ 41.1 µM) | 8 (≈ 20.5 µM) | 16 (≈ 41.1 µM) | 
